Data from PMC4680848 (Structure (London, England : 1993), 2015).
“Also recorded” adds a separate entry of the source.

Key:
human BiP [1] = molecular target: T1, human BiP (Homo sapiens, UniProt P11021); assay: Fluorescence polarization NR peptide binding affinity; conditions: WT BiP
Procedure, shortened: (§1)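 Human BiP proteins (wild type or variant) were made as Smt3 fusions in E. coli BL21(DE3)Gold. They were purified on HisTrap, cut with Ulp1, run over a second HisTrap, then HiTrap Q and Superdex 200, and stored in 5 mM Hepes-KOH pH7.5, 10 mM KCl. Binding of NR peptide (NRLLLTG) was read by fluorescence polarization across serial protein dilutions. Kd was fitted from binding curves; standard errors come from at least 6 assays on more than two protein purifications.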

isolated SBD of BiP = assay: as above; set-up: species or system human; conditions: isolated SBD vs full-length BiP
Procedure, shortened: as §1

BiP SBD-Tev-NR = assay: Fluorescence polarization NR peptide binding; set-up: species or system human; conditions: SBD with covalently linked NR peptide; WT BiP SBD as positive control
Procedure, shortened: as §1

BiP-T229A = assay: Fluorescence polarization NR peptide binding; set-up: species or system human; conditions: effect of ATP, WT BiP as positive control
Procedure, shortened: as §1

BiP-L3,4′ = assay: Fluorescence polarization NR peptide binding; set-up: species or system human; conditions: L3,4′ modification (TASDNQP→VGG); WT BiP as positive control
Procedure, shortened: as §1

BiP R532E = BiP R532E (Homo sapiens, UniProt P11021, R532E); assay: Fluorescence anisotropy NR peptide binding affinity; conditions: WT BiP as control
Procedure, shortened: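 BiP wild type and mutants were expressed in E. coli BL21(DE3)Gold as Smt3 fusions. Purification was by HisTrap, Ulp1 tag removal, a second HisTrap, HiTrap Q and Superdex 200. Fluorescence polarization/anisotropy binding of NR peptide (NRLLLTG) was measured with serial dilutions of protein, in the presence of ADP or ATP. Kd was calculated from the binding data.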

human BiP [2] = molecular target: T1, human BiP; assay: Fluorescence anisotropy peptide substrate binding kinetics
BiP-PP (G486P/G493P) [3] = molecular target: T2, BiP-PP (G486P/G493P) (Homo sapiens, UniProt P11021, G486P/G493P); assay: Fluorescence polarization peptide binding affinity
BiP-PP (G486P/G493P) [4] = molecular target: T2, BiP-PP (G486P/G493P); assay: Fluorescence anisotropy peptide substrate binding kinetics; conditions: F-NR peptide
BiP-PP = assay: Single-turnover ATPase assay; format: biochemical, human; conditions: single turn-over
[5] = molecular target: F-NR peptide (labelled NR peptide, sequence NRLLLTG); assay: fluorescence polarisation
BiP [6] = assay: Single-turnover ATPase assay; format: biochemical, human
[7] = tested on: DnaK-PP (DnaK-G461P/G468P); assay: Single-turnover ATPase assay; format: biochemical, E. coli
[8] = molecular target: T3, BiP SBD-L3,4′ (residues 418-636), the SBD part of SBD-L3,4′-Tev-NR (human, UniProt P11021 418-636, L3,4′ (TASDNQP→VGG)); assay: crystal structure
T3 sequence (looked up): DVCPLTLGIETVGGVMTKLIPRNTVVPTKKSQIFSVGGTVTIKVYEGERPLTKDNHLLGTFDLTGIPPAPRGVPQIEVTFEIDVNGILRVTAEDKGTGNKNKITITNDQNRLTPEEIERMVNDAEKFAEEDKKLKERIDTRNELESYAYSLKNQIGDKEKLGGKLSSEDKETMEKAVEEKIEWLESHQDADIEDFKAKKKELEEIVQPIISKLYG

BiP [9] = conditions: ref Marcinowski et al., 2011; cited from earlier work

T1 sequence (P11021 19-654): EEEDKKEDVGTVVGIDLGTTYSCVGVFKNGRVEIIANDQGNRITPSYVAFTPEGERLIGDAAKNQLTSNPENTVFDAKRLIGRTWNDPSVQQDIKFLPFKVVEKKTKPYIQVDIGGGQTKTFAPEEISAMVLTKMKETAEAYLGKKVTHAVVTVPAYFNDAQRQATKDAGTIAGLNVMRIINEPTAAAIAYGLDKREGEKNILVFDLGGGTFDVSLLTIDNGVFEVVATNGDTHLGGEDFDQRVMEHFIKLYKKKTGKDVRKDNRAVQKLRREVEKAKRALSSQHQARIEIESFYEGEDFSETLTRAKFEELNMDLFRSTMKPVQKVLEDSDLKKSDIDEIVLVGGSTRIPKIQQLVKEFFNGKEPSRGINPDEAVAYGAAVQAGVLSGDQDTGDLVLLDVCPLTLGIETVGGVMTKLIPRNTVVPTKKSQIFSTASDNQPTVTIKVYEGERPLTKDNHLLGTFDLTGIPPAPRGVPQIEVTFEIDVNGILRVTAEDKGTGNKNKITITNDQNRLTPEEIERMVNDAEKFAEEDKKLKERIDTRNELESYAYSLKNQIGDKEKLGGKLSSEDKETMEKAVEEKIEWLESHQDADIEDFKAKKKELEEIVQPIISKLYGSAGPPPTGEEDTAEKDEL
T2 sequence (P11021 25-654 G486P/G493P limits assumed): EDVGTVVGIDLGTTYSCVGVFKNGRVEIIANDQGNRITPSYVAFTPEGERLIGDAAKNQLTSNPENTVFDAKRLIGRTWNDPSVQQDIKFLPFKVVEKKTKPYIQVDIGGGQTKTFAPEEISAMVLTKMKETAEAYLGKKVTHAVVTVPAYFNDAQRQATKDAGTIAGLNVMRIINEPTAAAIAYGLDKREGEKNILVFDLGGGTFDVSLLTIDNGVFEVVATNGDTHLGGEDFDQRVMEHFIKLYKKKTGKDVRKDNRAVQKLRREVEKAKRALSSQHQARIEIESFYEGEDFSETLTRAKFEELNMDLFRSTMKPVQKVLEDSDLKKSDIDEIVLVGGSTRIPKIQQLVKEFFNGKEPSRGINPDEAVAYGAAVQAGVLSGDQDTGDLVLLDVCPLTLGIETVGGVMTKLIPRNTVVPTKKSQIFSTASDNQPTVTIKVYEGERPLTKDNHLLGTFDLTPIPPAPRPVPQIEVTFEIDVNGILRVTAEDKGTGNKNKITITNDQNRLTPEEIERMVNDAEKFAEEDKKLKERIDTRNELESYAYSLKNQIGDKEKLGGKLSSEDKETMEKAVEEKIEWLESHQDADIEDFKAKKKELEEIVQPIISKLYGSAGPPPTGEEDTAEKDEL
Chain of BiP R532E (P11021 19-654 R532E): as the sequence (P11021 19-654) above, with R514E counted along it

NRLLLTG [NR peptide]
binding affinity in the presence of ADP (human BiP [1]; +ADP): binding affinity is high | affinity for NR peptide in the presence of ATP (human BiP [1]; +ATP): drastically reduced the affinity | NR peptide binding (human BiP [1]; fluorescence polarization, serial dilutions of BiP): binds NR peptide through its SBD and in an ATP-sensitive manner; also recorded: good affinity | affinity of isolated SBD for NR peptide (isolated SBD of BiP): affinity comparable to full-length BiP | binding of free NR peptide (BiP SBD-Tev-NR): Neither BiP SBD-Tev–NR nor SBD-L3,4′-Tev-NR showed appreciable binding; also recorded: completely blocks the binding of free NR peptide | NR peptide binding / affinity, ATP sensitivity (BiP-T229A): binds NR peptide in an ATP-sensitive manner like that of WT BiP; also recorded: significantly reduced affinity for NR peptide in the presence of ATP | affinity for NR peptide / NR peptide binding (BiP-L3,4′): drastically compromised the NR peptide binding; also recorded: drastically reduced affinity | affinity for NR peptide in the presence of ADP (BiP R532E; +ADP): normal affinity | affinity for NR peptide in the presence of ATP (BiP R532E; +ATP): higher than that of WT BiP | binding kinetics, both on and off rates, relative to DnaK (human BiP [2]; BiP vs DnaK, Fig. S1a,b): much slower than those of DnaK | binding kinetics in the presence of ADP (human BiP [2]; WT BiP, +ADP, F-NR peptide): binding kinetics are slow | binding kinetics in the presence of ATP (human BiP [2]; WT BiP, +ATP, F-NR peptide): fast binding kinetics | affinity for NR peptide in the presence of ADP (BiP-PP (G486P/G493P) [3]): reduced affinity | binding kinetics in the presence of ADP (BiP-PP (G486P/G493P) [4]): fast binding kinetics | stimulation of ATPase activity by NR peptide (BiP-PP): failed to stimulate the ATPase activity; also recorded: little appreciable stimulation

human BiP (binding immunoglobulin protein), wild type (from UniProt P11021 19-654) (natural protein)
Kd relative to that of DnaK [5]: 2 times lower

B1: DnaJ: an Hsp40 co-chaperone for DnaK and founding representative of the class I Hsp40s (protein)
chain: MAKQDYYEILGVSKTAEEREIRKAYKRLAMKYHPDRNQGDKEAEAKFKEIKEAYEVLTDSQKRAAYDQYGHAAFEQGGMGGGGFGGGADFSDIFGDVFGDIFGGGRGRQRAARGADLRYNMELTLEEAVRGVTKEIRIPTLEECDVCHGSGAKPGTQPQTCPTCHGSGQVQMRQGFFAVQQTCPHCQGRGTLIKDPCNKCHGHGRVERSKTLSVKIPAGVDTGDRIRLAGEGEAGEHGAPAGDLYVQVQVKQHPIFEREGNNLYCEVPINFAMAALGGEIEVPTLDGRVKLKVPGETQTGKLFRMRGKGVKSVRGGAQGDLLCRVVVETPVGLNERQKQLLQELQESFGGPTGEHNSPRSKSFFDGVKKFFDDLTR
stimulation of ATPase activity by DnaJ (BiP [6]; compared with ERdj3): stimulated BiP although to less extend as ERdj3 | stimulation of ATPase activity by DnaJ (BiP-PP): Neither ERdj3 (d) nor DnaJ (f) showed appreciable stimulation; also recorded: failed to stimulate BiP-PP appreciably | stimulation of ATPase rate by DnaJ relative to WT DnaK ([7]; DnaK-PP vs WT DnaK): about two thirds of that of WT | stimulation of ATPase activity by DnaJ ([7]; DnaK-PP, single turn-over): significant stimulation; also recorded: stimulates the ATPase rate of DnaK-PP drastically; also recorded: stimulated DnaK-PP significantly | fold of stimulation of ATPase rate by DnaJ (DnaK; DnaJ at 0.4 μM, intrinsic ATPase activity set as 1): ~60 fold

B2: NR peptide (sequence NRLLLTG), unlabelled (peptide)
peptide: NRLLLTG
binding result [8]: binds

B3: ERdj3: an abundant class I Hsp40 in ER, proposed to be an Hsp40 for BiP (protein)
chain: GRDFYKILGVPRSASIKDIKKAYRKLALQLHPDRNPDDPQAQEKFQDLGAAYEVLSDSEKRKQYDTYGEEGLKDGHQSSHGDIFSHFFGDFGFMFGGTPRQQDRNIPRGSDIIVDLEVTLEEVYAGNFVEVVRNKPVARQAPGKRKCNCRQEMRTTQLGPGRFQMTQEVVCDECPNVKLVNEERTLEVEIEPGVRDGMEYPFIGEGEPHVDGEPGDLRFRIKVVKHPIFERRGDDLYTNVTISLVESLVGFEMDITHLDGHKVHISRDKITRPGAKLWKKGEGLPNFDNNNIKGSLIITFDVDFPKEQLTEEAREGIKQLLKQGSVQKVYNGLQGY
fold of stimulation of ATPase activity by ERdj3 (BiP [6]; ERdj3 at 4 μM, intrinsic ATPase activity set as 1): more than 20 fold | stimulation of ATPase activity by ERdj3 (BiP-PP): Neither ERdj3 (d) nor DnaJ (f) showed appreciable stimulation; also recorded: failed to show any appreciable stimulation | stimulation of ATPase activity by ERdj3 ([7]; DnaK-PP, single turn-over): significant stimulation; also recorded: significant stimulation on DnaK-PP although to less extend than that of DnaJ; also recorded: stimulated DnaK-PP significantly | stimulation of ATPase activity by ERdj3 (DnaK; single turn-over): stimulated DnaK’s ATPase activity robustly | interaction of ERdj3 with BiP in the presence of ADP (BiP [9]): significant interaction with BiP in the presence of ADP
